Assay results collected from several papers.
Lines come from different studies, so protocols differ.
Target: Mitogen-activated protein kinase 12 (MAPK12, Homo sapiens, UniProt P53778)
One construct used (P53778 1-367): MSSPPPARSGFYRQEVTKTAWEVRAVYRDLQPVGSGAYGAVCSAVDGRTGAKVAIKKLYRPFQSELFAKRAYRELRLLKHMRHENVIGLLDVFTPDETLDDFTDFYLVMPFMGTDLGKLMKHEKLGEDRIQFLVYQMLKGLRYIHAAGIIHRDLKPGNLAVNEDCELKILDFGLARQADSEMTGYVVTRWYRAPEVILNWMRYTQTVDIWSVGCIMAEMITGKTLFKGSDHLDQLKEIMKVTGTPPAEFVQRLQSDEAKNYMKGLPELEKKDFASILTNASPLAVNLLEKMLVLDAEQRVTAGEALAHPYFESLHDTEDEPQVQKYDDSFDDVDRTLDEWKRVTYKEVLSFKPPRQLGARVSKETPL

assay	setting	remaining binding	SMILES
binding	1 µM	100%	CN(CCCC(F)(F)F)c1nccc(-c2cnn3ncccc23)n1
cell-free assay, competition with immobilised ligand	0.1 µM	96%	C[C@@H]1CN(c2cc(-c3n[nH]c4ccc(OC5(C)CC5)cc34)ncn2)C[C@H](C)O1
binding	1 µM	90%	CN(C)c1nccc(-c2cnc3ncccn23)n1
binding, competition with immobilised ligand	1 µM	81%	Cc1cnc(Nc2ccc(C(=O)N3CCC(N4CCCC4)CC3)cc2)nc1-c1cc2ccccc2s1
cell-free assay, competition with immobilised ligand	1 µM	41.7%	Cc1cc(NC(=O)c2cccc(S(F)(F)(F)(F)F)c2)cc(-n2ccn3nc(-c4cccnc4)cc23)c1
binding, competition with immobilised ligand	0.1 µM	90%	C[C@@H](c1ccc(-n2cnc3c(N)ncnc32)cc1)N1CCc2nn(C)c(Cc3ccccc3)c2C1=O
cell-free assay, competition with immobilised ligand	1 µM	58%	CN(c1ccnc(CNc2nc(Nc3ccc4c(c3)CC(=O)N4)ncc2C(F)(F)F)n1)S(C)(=O)=O
binding, competition with immobilised ligand	1 µM	98%	Nc1ncc2c(n1)-c1c([nH]c3ccc(C#CC4CC4)cc13)CCCC2
binding, competition with immobilised ligand	1 µM	100%	O=C(NCCCN1CCOCC1)c1ccc(Nc2ncc(Cl)c(-c3ccc(Cl)s3)n2)cc1
binding	1 µM	37%	C[C@H]1CCN(c2nccc(-c3cnn4ncccc34)n2)C1
cell-free assay, competition with immobilised ligand	1 µM	96%	O=C(Nc1cnc(Oc2ccc(F)cc2)nc1)N1CCc2ncccc2[C@@H]1c1ccc(F)cc1
binding, competition with immobilised ligand	1 µM	100%	O=C(Nc1c[nH]nc1C(=O)NC1CCNCC1)c1cc(F)cc(F)c1
binding, competition with immobilised ligand	1 µM	100%	CNC(=O)[C@@H]1CC[C@@H](n2c(-c3ccc4cnccc4c3)nc3ccc(C(=O)NCc4cccc(C(N)=O)c4)cc32)C1
binding	1 µM	100%	CN(C)c1ncc(F)c(-c2cnn3ncccc23)n1
cell-free assay, competition with immobilised ligand	1 µM	100%	O=C(Nc1cccnn1)N1CC(C/C=C/c2cncc(Oc3ccc(C(F)(F)F)cn3)n2)C1
binding	1 µM	86%	N[C@H]1CCN(c2nccc(-c3cnn4ncccc34)n2)C1
cell-free assay, competition with immobilised ligand	1 µM	100%	COc1ccc2cc(OCC3(C(=O)O)CN(C(=O)c4ccc(F)cc4)C3)ccc2c1
binding, competition with immobilised ligand	1 µM	100%	CCN1CCN(Cc2ccc(C(=O)Nc3ccc(C)c(Oc4ccc5c(c4)CC(=O)N5)c3)cc2C(F)(F)F)CC1
binding	1 µM	85%	Cc1cnn2ncc(-c3ccnc(N(C)C)n3)c2c1
binding, competition with immobilised ligand	1 µM	91%	COc1cnc(Nc2cccc(S(N)(=O)=O)c2)nc1N1CCN(c2ccccc2)CC1
binding, competition with immobilised ligand	1 µM	100%	O=C(NCCCN1CCOCC1)c1ccc(Nc2nccc(-c3cc4ccccc4s3)n2)cc1
